Test results from ChEMBL document CHEMBL4219238, “Design, synthesis, molecular modelling and in vitro cytotoxicity analysis of novel carbamate derivatives as inhibitors of Monoacylglycerol lipase” (Bioorg Med Chem, 2018).
Activity calls are given as the source filed them. The rule behind the calls is not given here.

Key:
[1] = target: T1, Monoglyceride lipase (Homo sapiens, UniProt Q99685); experiment: Inhibition of recombinant human MAGL using 7-HRA as substrate preincubated for 60 mins followed by substrate addition by fluorescence assay
T1 sequence (Q99685 whole entry): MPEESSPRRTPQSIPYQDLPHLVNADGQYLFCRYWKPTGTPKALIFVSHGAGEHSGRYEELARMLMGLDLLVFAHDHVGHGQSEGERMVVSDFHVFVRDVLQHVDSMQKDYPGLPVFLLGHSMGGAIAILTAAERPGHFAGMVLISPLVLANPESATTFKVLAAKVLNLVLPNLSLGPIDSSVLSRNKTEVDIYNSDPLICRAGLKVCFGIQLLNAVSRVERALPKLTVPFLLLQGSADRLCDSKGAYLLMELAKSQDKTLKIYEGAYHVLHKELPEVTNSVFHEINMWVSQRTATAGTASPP

[2] = tested on: B16-F10; experiment: Antiproliferative activity against mouse B16F10 cells at 10 uM after 48 hrs by Cyto Tracker red dye based flow cytometry; assay type: functional, cell-based
Method in brief: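 B16-F10 cells (Iscove's medium, 10% heat-inactivated FBS, 37 °C, 5% CO2) exposed to compound or DMSO for 48 h, stained with CytoTrack Red 628/643 and analysed by flow cytometry. Proliferation index (average number of cells that an initial cell became) expressed as fold change over DMSO control; n = 3; one-way ANOVA with Tukey post-test.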

[3] = target: T2, Monoglyceride lipase (Mus musculus, UniProt O35678); experiment: Inhibition of MAGL in mouse B16-F10 cells using 7-HRA as substrate preincubated for 60 mins followed by substrate addition measured every 2.5 mins for 2 hrs by fluorescence assay; assay type: cell-based
T2 sequence (O35678 whole entry): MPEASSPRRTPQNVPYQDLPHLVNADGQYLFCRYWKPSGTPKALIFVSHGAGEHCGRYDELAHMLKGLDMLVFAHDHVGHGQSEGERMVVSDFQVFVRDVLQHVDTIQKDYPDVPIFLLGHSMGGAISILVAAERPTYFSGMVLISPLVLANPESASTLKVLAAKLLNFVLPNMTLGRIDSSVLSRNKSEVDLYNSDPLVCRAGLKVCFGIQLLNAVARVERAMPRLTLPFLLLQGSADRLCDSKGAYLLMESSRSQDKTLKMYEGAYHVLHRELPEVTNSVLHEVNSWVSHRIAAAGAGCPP

[4] = target: T2, Monoglyceride lipase; experiment: […] of MAGL in mouse B16-F10 cells using 7-HRA as substrate preincubated for 60 mins followed by substrate addition measured every 2.5 mins for 2 hrs by fluorescence assay; assay type: cell-based
[5] = tested on: MCF7; experiment: Induction of apoptosis in human MCF7 cells at 10 nM after 48 hrs by Annexin V-FITC/propidium iodide staining based flow cytometry; assay type: functional, cell-based
[6] = tested on: MCF7; experiment: Induction of apoptosis in human MCF7 cells at 20 uM after 48 hrs by Annexin V-FITC/propidium iodide staining based flow cytometry; assay type: functional, cell-based
Method in brief: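 MCF7 cells grown in 50% DMEM high glucose / 50% Ham's F-12 with 10% heat-inactivated FBS at 37 °C, 5% CO2, then exposed 48 h to compound or DMSO vehicle. Cells stained with annexin V plus 5 µg/ml PI in HEPES/NaCl/CaCl2 binding buffer. Flow cytometry on 10,000 cells per sample. Apoptotic = AnnV+/PI− plus AnnV+/PI+. n=3, mean ± S.E.M.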

[7] = tested on: B16-F10; experiment: Induction of apoptosis in mouse B16F10 cells assessed as necrotic cells at 10 uM after 48 hrs by Annexin V-FITC/propidium iodide staining based flow cytometry (reference value: 2.62%); assay type: functional
[8] = tested on: B16-F10; experiment: Induction of apoptosis in mouse B16F10 cells assessed as live cells at 10 uM after 48 hrs by Annexin V-FITC/propidium iodide staining based flow cytometry (reference value: 88.04%); assay type: functional
[9] = tested on: B16-F10; experiment: Induction of apoptosis in mouse B16F10 cells assessed as early apoptotic cells at 10 uM after 48 hrs by Annexin V-FITC/propidium iodide staining based flow cytometry (reference value: 1.75%); assay type: functional
[10] = target: T3, Fatty-acid amide hydrolase 1 (Homo sapiens) (UniProt O00519); experiment: Inhibition of human FAAH at 10 uM using AAMCA as substrate preincubated for 1 hr followed by substrate addition measured after 30 mins by fluorescence assay relative to control
T3 sequence (whole entry): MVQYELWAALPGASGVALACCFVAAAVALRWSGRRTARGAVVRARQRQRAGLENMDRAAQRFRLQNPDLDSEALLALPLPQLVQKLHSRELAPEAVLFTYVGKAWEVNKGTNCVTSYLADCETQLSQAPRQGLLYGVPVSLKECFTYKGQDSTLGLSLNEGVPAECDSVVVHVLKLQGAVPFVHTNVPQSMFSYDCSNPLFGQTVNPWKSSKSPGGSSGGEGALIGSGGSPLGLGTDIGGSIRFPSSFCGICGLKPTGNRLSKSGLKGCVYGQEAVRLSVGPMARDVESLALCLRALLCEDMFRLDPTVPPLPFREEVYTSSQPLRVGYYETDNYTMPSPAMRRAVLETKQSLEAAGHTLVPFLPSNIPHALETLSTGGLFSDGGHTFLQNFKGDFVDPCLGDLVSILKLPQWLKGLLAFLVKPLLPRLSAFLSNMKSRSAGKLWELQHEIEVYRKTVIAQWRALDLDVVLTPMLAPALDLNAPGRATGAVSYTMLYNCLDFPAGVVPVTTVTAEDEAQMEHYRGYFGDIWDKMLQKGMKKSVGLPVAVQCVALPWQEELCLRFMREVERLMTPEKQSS
Method in brief: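 Recombinant human FAAH (C-terminal His-tagged, Sf21), 1 U/well, in 50 mM Tris-HCl, 1 mM EDTA, pH 9, preincubated 1 h at room temperature with 10 μM compound (final). AAMCA added to 20 μM final; fluorescence (ex 360/em 460 nm) read every 3 min for 30 min. Rate by linear regression, no-enzyme background subtracted, normalised to no-inhibitor control.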

[11] = target: T4, Monoglyceride lipase (Homo sapiens) (UniProt Q99685); experiment: Inhibition of recombinant human MAGL assessed as residual activity at 10 uM using 7-HRA as substrate preincubated for 60 mins followed by substrate addition by fluorescence assay relative to control
T4 sequence (whole entry): T1 sequence (Q99685 whole entry)
Method in brief: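 Recombinant human MAGL (C-terminal His-tagged, E. coli), 25 ng/well, in 50 mM Tris-HCl pH 7.4, 1 mM EDTA, 10% DMSO final. Preincubated with inhibitor or DMSO 60 min at room temperature, then 5 μM 7-HRA (final) added. Resorufin fluorescence (ex 571/em 588 nm) converted via calibration curve. Rates from linear regression, no-enzyme background subtracted, normalised to no-inhibitor control. IC50 taken at 30 min by variable-slope sigmoid fit.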

[12] = target: T5, Monoglyceride lipase (Mus musculus) (UniProt O35678); experiment: Inhibition of MAGL in mouse B16-F10 intact cells at 10 uM using 7-HRA as substrate preincubated for 6 hrs followed by substrate addition by fluorescence assay; assay type: cell-based
T5 sequence (whole entry): T2 sequence (O35678 whole entry)
Method in brief: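 Intact B16-F10 cells cultured 6 h with compound or DMSO, homogenised 30 min at 4 °C in lysis buffer and spun 1,500 × g 5 min. 1 μg lysate assayed with 10 μM 7-HRA (ex 571/em 588 nm); 5-min values reported; mean ± SEM, n = 3.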

[13] = target: T4, Monoglyceride lipase (Homo sapiens); experiment: Inhibition of MAGL in human MCF7 cells at 10 uM using 7-HRA as substrate preincubated for 6 hrs followed by substrate addition by fluorescence assay; assay type: cell-based
Method in brief: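 MCF7 cells cultured 6 h with 10 μM compound or DMSO, then lysed; MAGL activity measured on total cell lysate using the 7-HRA fluorogenic assay.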

[14] = tested on: B16-F10; experiment: Induction of apoptosis in mouse B16F10 cells assessed as late apoptotic cells at 10 uM after 48 hrs by Annexin V-FITC/propidium iodide staining based flow cytometry (reference value: 7.39%); assay type: functional
[15] = tested on: MCF7; experiment: Induction of apoptosis in human MCF7 cells at 10 uM after 48 hrs by Annexin V-FITC/propidium iodide staining based flow cytometry; assay type: functional, cell-based
Method in brief: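 HEK293T (DMEM with 10% FBS) or MCF7 (DMEM/Ham's F-12 1:1, 10% FBS) cells treated 48 h with 10 μM compound or DMSO. Staining with Alexa Fluor 488 annexin V plus 5 μg/ml PI in HEPES/NaCl/CaCl2 binding buffer; 10,000 cells per sample read by flow cytometry; n = 3, mean ± S.E.M.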

O=C(Nc1cccc(-c2ccccc2)c1)OCc1ccccc1
IC50 ([1]; read-out: IC50): 11.1 µM | Activity [2]: inactive | IC50 ([3]; read-out: IC50): 16.5 µM

O=C(Nc1cccc(-c2ccccc2)c1)OCc1ccco1
IC50 [1]: Nd(Insoluble) | IC50 ([3]; b16-f10): Nd(Insoluble)

O=C(Nc1cccc(-c2ccccc2)c1)OCCc1ccccc1
Activity [2]: inactive | IC50 ([3]; read-out: IC50): 17.1 µM

O=C(Nc1cccc(-c2ccc(F)cc2)c1)OCC1CCCCC1
Activity [2]: inactive | IC50 ([3]; read-out: IC50): 26.7 µM

O=C(Nc1cccc(-c2ccccc2)c1)Nc1cccc(-c2ccccc2)c1
EC50 [4]: 5.76 µM

COc1ccc(-c2ccc(-c3cn(C(=O)N4CCCCC4c4ccccc4)nn3)cc2)cc1 (configuration not stated)
Activity [5]: inactive

O=C(Oc1ccc([N+](=O)[O-])cc1)N1CCC(C(O)(c2ccc3c(c2)OCO3)c2ccc3c(c2)OCO3)CC1
Activity [6]: Active

O=C(Nc1cccc(-c2ccc(C(F)(F)F)cc2)c1)OCc1ccccc1
Activity [7]: 2.96% | Activity [8]: 64.51% | Activity [9]: 9.89% | IC50 ([1]; read-out: IC50): 4.5 µM | inhibition [10]: 15% | Activity [2]: Active | Activity [11]: 82% | inhibition [12]: Active | IC50 ([3]; read-out: IC50): 9.41 µM | inhibition [13]: Active | Activity [14]: 22.65%

CCCCCCCC/C=C\CCCCCCCC(=O)NCC
inhibition [10]: 99% | Activity [15]: inactive

O=C(Nc1cccc(-c2ccc(F)cc2)c1)OCc1ccccc1
Activity [2]: inactive | IC50 ([3]; read-out: IC50): 15.6 µM

O=C(Nc1cccc(-c2ccccc2)c1)OC1CCCCC1
Activity [7]: 5.48% | Activity [8]: 79.55% | Activity [9]: 1.43% | IC50 ([1]; read-out: IC50): 9.1 µM | Activity [2]: inactive | Activity [11]: 66% | IC50 ([3]; read-out: IC50): 19.8 µM | Activity [14]: 13.54%

O=C(Nc1cccc(-c2ccc(C(F)(F)F)cc2)c1)OCC1CCCCC1
Activity [2]: inactive | IC50 ([3]; read-out: IC50): 17.4 µM
